The full list was thinned out, with hits kept by preference.
Redox H2O2 prof = compounds producing H2O2 with reducing agent – biochemical, NIH compound library profiling, artefact control for MLSCN library redox annotation, primary screen | DTT-dependent redox cycling H2O2, phenol red/HRP absorbance; 100% = 100 µM peroxide control, 0% = buffer | activation, % at 10 µM | 0.03% of 200,000 active;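 active means activation of at least 50% relative to the plate's high and low controls in the primary single-dose screen; inactive means activation below 50%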;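 further: compound incubated with DTT at 0.8 mM final as the reducing agent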
G6PDH counter = inhibits Leuconostoc G6PDH, flagging false hits in G6PDH-based assays; Purified L. mesenteroides G6PDH, diaphorase/resazurin coupled fluorescence, 45 min; inhibition, % at 5 µM; 0.12% of 200,000 active; AID 1020
Diaph act CS = activates diaphorase or chemically reduces, flagging diaphorase assay artifacts; Diaphorase/resazurin coupled assay, resorufin fluorescence, 16 min; hits give high values; 1 = vehicle wells, 0 = NADH-free wells; activation factor at 20 µM; 0.005% of 190,000 active; AID 1229;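 active means diaphorase activity raised at least twofold by the compound at 20 µM; inactive means activation factor below 2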
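Measured by – red resorufin fluorescence at 544/590 nm excitation/emission · Test system – Clostridium kluyveri diaphorase, purified enzyme · Incubation – reaction time 16 min, room temperature · Buffer or medium – 50 mM HEPES pH 7.4 with 4.542 mM MgCl2, 0.005% Tween 20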
PfG6PD inh = PfG6PD (Plasmodium falciparum) enzyme inhibition. AID 504690. 0.78% of 350,000 active. inhibition, % at 20 µM. PfGluPho enzyme, NADPH resazurin-diaphorase fluorescence;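 active means inhibition reaching at least a set limit at 20 µM in the primary screen, cut at about 59% in these data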;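 further: 0% = DMSO wells with substrate and 100% = DMSO wells lacking glucose-6-phosphate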
L major viab = reduces viability of Leishmania major promastigotes | resazurin fluorescence viability | inhibition, % at 10 µM | 9% of 200,000 active;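 further: promastigotes grown with compound for 44 hours at 28 °C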
Diaphorase inh = inhibits diaphorase or chemically oxidizes, flagging diaphorase assay artifacts; 0.69% of 190,000 active; diaphorase resazurin-to-resorufin fluorescence, NADH, 16 min; bacterial (C. kluyveri) enzyme, not human; inhibition, % at 20 µM;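 active means primary screen inhibition at 20 µM above a set limit, cut at about 50% in these data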;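 further: plate controls were DMSO with full reaction for no effect and wells lacking NADH for full effect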
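Test system: Clostridium kluyveri diaphorase enzyme / Quantity: diaphorase at 0.14 U/mL in enzyme working solution / Incubation: 16-min room-temperature incubation before reading / Benchmarks: NADH-free wells as positive control, DMSO-only neutral wells / Signal: resorufin fluorescence 544/590 nm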
Starred values were filed as active, the others as inactive; . = not tested or not shown. Unless noted, no stated cut-off is given here; in the data, active means inhibition above about 50%; inactive means the rest.

SMILES	Redox H2O2 prof	G6PDH counter	Diaph act CS	PfG6PD inh	L major viab	Diaphorase inh
CCN1CCN(c2cc(C)c3cc(NC(=O)c4ccc(C)c(C)c4)ccc3n2)CC1	.	.	.	-5	.	.
O=C(CCCn1c(=S)[nH]c2cc3c(cc2c1=O)OCO3)N1CCN(c2ccc(Cl)cc2)CC1	0	0	0.8	9	56*	17
Cn1c(SCC(=O)NCc2ccc(F)cc2)nc2c([nH]c3ccccc32)c1=O	0	3	1.1	.	-3	-7
CCOc1ccc(C(=O)NNC2CC(=O)N(CCc3ccccc3)C2=O)cc1OC (stereo not drawn)	.	9	0.9	-4	63*	11
Cc1nc2c(-c3ccccc3)c[nH]n2c(=O)c1Cc1ccccc1	0	2	1.1	-28	59*	-9
CCOC(=O)c1sc2nc(NC(=O)C3CC3)sc2c1C	-2	5	0.8	10	2	17
COc1ccc(C(=O)N2CCN(Cc3cc(OC)c(O)c(OC)c3)CC2)cc1OC	0	55*	0.7	-7	-1	29
O=C(CC1SC(N2CCCCC2)=NC1=O)Nc1cccc(C(=O)N2CCCC(C(F)(F)F)C2)c1 (stereo not drawn)	.	.	.	-8	.	.
Cc1cc2ccccn2c1C(=O)c1cc([N+](=O)[O-])cc([N+](=O)[O-])c1	-2	4	0.7	-9	100*	25
FC(F)c1nc2nc(Cl)c(Cl)nc2[nH]1	.	.	.	2	.	.
O=C(C1CCOCC1)N1CCCC(N2CCN(c3cccc(C(F)(F)F)c3)CC2)C1 (stereo not drawn)	.	.	.	-16	.	.
CCOC(=O)c1cnc2ccc(OCC)cc2c1NCCN1CCOCC1	0	14	1.1	20	55*	-12
O=C(/C=C/c1ccc(F)cc1)c1ccccc1Br	0	-4	0.7	2	94*	29
CCCN(CCC)S(=O)(=O)c1ccc2c(c1)CCCN2C(C)=O	0	8	1	1	-7	-1
O=[N+]([O-])c1ccc(N2CCN(c3nc(-c4ccc(Cl)cc4)cs3)CC2)cc1	1	-4	1	-3	98*	4
CN1CCN(c2ccc(-c3ccc4ccccc4n3)cc2)CC1	-1	-4	0.8	-5	92*	22
COc1cc(CNCCc2ccc(S(N)(=O)=O)cc2)ccc1OCc1ccc(Cl)cc1	-3	0	1	14	100*	-3
CCNCc1cc(OCC)c(OCC(=O)NCCc2ccccc2)cc1Cl	-4	6	1	17	99*	-4
Cc1[nH]c2ccccc2c1CCNC(=O)c1ccc2c(c1[N+](=O)[O-])C(=O)c1ccccc1C2=O	35	42	0.7	6	95*	28
CC(C)OC(=O)C1C2C=CC3(CN(Cc4cccs4)C(=O)C13)O2 (stereo not drawn)	2	8	0.9	5	-12	6
CNC(=S)Nc1ccc(C23CC4CC(CC(C4)C2)C3)cc1	0	11	0.8	0	51*	25
Cc1cc(C)c2c(N)c(C(=O)Nc3ncc(C)s3)sc2n1	0	0	0.8	46	68*	19
O=C(c1ccccc1)c1ccc2nc(-c3ccco3)c(-c3ccco3)nc2c1	0	21	0.3	35	-7	74*
CC[n+]1c(/C=C/Nc2ccccc2)oc2ccccc21	-4	4	0.9	-8	96*	14
COC(=O)c1ccc(Oc2c(C(F)(F)F)oc3c(CN4CCN(C)CC4)c(O)ccc3c2=O)cc1	-1	10	1.1	-14	100*	-14
SMILES	Redox H2O2 prof	G6PDH counter	Diaph act CS	PfG6PD inh	L major viab	Diaphorase inh
COc1ccc(C(=O)NC(=S)NNC(=O)c2ccc(NC(C)=O)cc2)cc1Br	-1	6	0.6	-29	77*	38
O=C(c1ccco1)N1CCN(Cc2cccc3ccccc23)CC1	.	.	.	-14	.	.
CCOCCCn1c(SCC(=O)Nc2ccc(NC(C)=O)cc2)nc2ccccc2c1=O	.	.	.	-18	.	.
O=C(Nc1nc(-c2cc3ccccc3o2)cs1)c1ccc(S(=O)(=O)N2CCCC2)cc1	0	-2	0.9	-8	23	10
COc1cccc(NC(=O)CN(C)C(=O)C23CC4CC(CC(Cl)(C4)C2)C3)c1	.	.	.	-10	.	.
Cc1cc(C)n(C(=O)/C=C/c2cccs2)n1	.	.	.	10	.	.
CN(C)CCCNC(=O)c1cc2c3ccccc3n(C)c2s1	2	-3	1	-5	91*	4
O=C1C2=C(Nc3ccccc3SC2c2ccco2)c2ccccc21 (stereo not drawn)	0	4	0.6	52	99*	44
C/C(=N/Nc1ccccc1[N+](=O)[O-])c1ccc([N+](=O)[O-])cc1	.	.	.	-1	.	.
CC1CCc2c(nc3ncnn3c2N2CCN(c3ccccc3F)CC2)C1 (stereo not drawn)	.	8	0.8	14	.	22
CC(=O)Nc1ccc(NC(=O)COC(=O)c2c(C)nn(-c3ccccc3)c2C)cc1	0	-1	0.9	-9	67*	13
NCCc1nnc(SCc2ccc(F)cc2)o1	-8	1	0.9	-5	-1	9
Clc1cc(Br)ccc1OCCOCCN1CCOCC1	0	1	0.8	1	96*	16
COc1ccc2ccccc2c1C(=O)/C=C\c1ccoc1	-1	8	0.5	26	30	52*
O=C(NN1CCN(Cc2ccccc2)CC1)c1ccc(Cl)cc1	0	2	1	13	-4	0
CCc1ccc(-c2cc(C(=O)Nc3c(C)n(C)n(-c4ccccc4)c3=O)c3ccccc3n2)s1	-8	-3	0.8	5	31	19
COc1cccc2c3c(c(C)nc12)CCN3c1ccccc1	-1	0	0.9	-7	78*	14
O=C(C[C@H]1C[C@H]2c3cc(NS(=O)(=O)c4ccc(F)cc4)ccc3O[C@H]2[C@H](CO)O1)NCc1ccncc1	.	.	.	8	.	.
Cn1c(C(=O)OC(C(=O)NC(C)(C)C)c2cccnc2)cc2sccc21 (stereo not drawn)	-1	8	0.9	-4	95*	7
O=C(/C=C/c1cn(-c2ccccc2)nc1-c1cccnc1)c1ccco1	-10	0	0.9	13	100*	14
COC(=O)c1cc2occc2n1Cc1nc(-c2ccc(Cl)cc2)oc1C	0	8	1	7	-3	-1
O=C(NNC(=O)c1ccc2c(c1)OCO2)NC1CCCCC1	-4	2	1	-5	-5	5
O=C1C(NS(=O)(=O)c2cccs2)=C(N2CCOCC2)C(=O)c2ccccc21	.	.	.	-15	.	.

Screens from PubChem BioAssay.
